# According to BindingDB's records for doi:10.1021/jm0500119 (Cnrs-University of Lille 2 Umr 8525, 2005):
# Target: Peptidyl-prolyl cis-trans isomerase NIMA-interacting 1 (Homo sapiens, UniProt Q13526)
# Experiment: Dissociation constant for human peptidyl-prolyl cis-trans isomerase NIMA-interacting 1
# How it was run: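 15N-labeled Pin1 WW domain (His6-tagged, expressed in E. coli BL21(DE3)) in 25 mM deuterated Tris-HCl pH 6.8, 50 mM NaCl, 5 mM DTT, 2.5 mM EDTA, 10% D2O; 600 MHz 1H-15N HSQC at 293 K. 50 μM protein titrated with ligand 0.025–1 mM final; chemical shift perturbations fitted to a single-site equation for KD.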
# Chain of Peptidyl-prolyl cis-trans isomerase NIMA-interacting 1 (Q13526 whole entry): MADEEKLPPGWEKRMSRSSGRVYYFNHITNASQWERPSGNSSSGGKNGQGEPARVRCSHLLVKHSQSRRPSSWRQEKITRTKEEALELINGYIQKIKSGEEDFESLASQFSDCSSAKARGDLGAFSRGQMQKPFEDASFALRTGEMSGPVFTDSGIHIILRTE
smiles,measurement,value
"NC(=O)[C@@H]1CCCN1C(=O)CCNc1c(O)c(=O)c1=O [1-[(S)-3-(2-Hydroxy-3,4-dioxo-cyclobut-1-enylamino)-propionyl]-pyrrolidine-2-carboxylic acid amide]",Kd,> 2000 µM
